Two compounds from ChEMBL document CHEMBL1275556, “High prevalence of plasmid-mediated quinolone resistance genes qnr and aac(6')-Ib-cr in clinical isolates of Enterobacteriaceae from nine teaching hospitals in China” (2008) can be followed below.

Values after ≈ are worked out from the molar mass of the structure shown.

Common to all, as to assay type: functional
The subject of test [1] is Klebsiella pneumoniae. Put plainly: Antimicrobial activity against aac(6')-Ib-cr-positive Klebsiella pneumoniae GZ40T harboring qnrB gene by agar dilution method in presence of Tazobactam. In short, it runs like this: (§1)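 MICs were determined by the CLSI agar dilution method (M7-A7) and interpreted against CLSI M100-S17 breakpoints.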
On the technique in general: In agar dilution the substance is mixed into plates at graded concentrations.

Test [2] has as its system Citrobacter freundii. Put plainly: Antimicrobial activity against aac(6')-Ib-cr-positive Citrobacter freundii JS33T harboring qnrA gene by agar dilution method in presence of Tazobactam. In short, it runs like this: as §1
The test system of test [3] is Escherichia coli. Put plainly: Antimicrobial activity against Escherichia coli J53 harboring wild-type GyrA, ParC, GyrB genes by agar dilution method in presence of beta-lactamase inhibitor Tazobactam. In short, it runs like this: (§2)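 MICs measured by CLSI agar dilution (M7-A7) and interpreted against CLSI M100-S17 breakpoints. Strains were clinical Enterobacteriaceae isolates or the azide-resistant E. coli J53 recipient.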

Test [4] deals with Klebsiella pneumoniae. Put plainly: Antimicrobial activity against aac(6')-Ib-cr-positive Klebsiella pneumoniae SY26T harboring wild-type GyrA, ParC, GyrB and qnrB genes by agar dilution method in presence of Tazobactam. In short, it runs like this:
(§3)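 Transconjugants were made by conjugating a qnr/aac(6')-Ib-cr donor with azide-resistant E. coli J53. Selection used Trypticase soy agar with sodium azide 150 µg/ml and sulfamethoxazole 180 µg/ml. […] MICs were read by CLSI agar dilution (M7-A7) and interpreted per M100-S17.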

Test [5] concerns Citrobacter freundii. Put plainly: Antimicrobial activity against aac(6')-Ib-cr-negative Citrobacter freundii JN64 harboring GyrA T83I, wild-type ParC, GyrB and qnrA genes by agar dilution method in presence of Tazobactam. A digest of the protocol: as §1
Test [6] relates to Escherichia coli. Put plainly: Antimicrobial activity against aac(6')-Ib-cr-positive Escherichia coli FJ3 harboring GyrA S83L, ParC S80R mutant, wild-type GyrB and qnrB genes by agar dilution method in presence of Tazobactam. In short, it runs like this: as §2
The test system of test [7] is Klebsiella pneumoniae. Put plainly: Antimicrobial activity against aac(6')-Ib-cr-positive Klebsiella pneumoniae WH99 harboring wild-type GyrA, ParC, GyrB and qnrB genes by agar dilution method in presence of Tazobactam. In short, it runs like this:
as §2

The test system of test [8] is Klebsiella pneumoniae. Put plainly: Antimicrobial activity against aac(6')-Ib-cr-positive Klebsiella pneumoniae GZ40 harboring GyrA S83I, ParC S80I mutant, wild-type GyrB and qnrB genes by agar dilution method in presence of Tazobactam. In short, it runs like this:
as §1

Test [9] concerns Citrobacter freundii. Put plainly: Antimicrobial activity against aac(6')-Ib-cr-positive Citrobacter freundii JS33 harboring GyrA T83I mutant, wild-type ParC, GyrB, qnrA and qnrB genes by agar dilution method in presence of Tazobactam. A digest of the protocol:
as §1

Test [10] concerns Klebsiella pneumoniae. Put plainly: Antimicrobial activity against aac(6')-Ib-cr-positive Klebsiella pneumoniae JN132 harboring GyrA S83I, ParC S80I mutant, wild-type GyrB and qnrB genes by agar dilution method in presence of Tazobactam. In short, it runs like this: as §2
Test [11] has as its system Enterobacter cloacae. Put plainly: Antimicrobial activity against aac(6')-Ib-cr-negative Enterobacter cloacae WH42 harboring wild-type GyrA, ParC, GyrB and qnrA genes by agar dilution method in presence of clavulanic acid. A digest of the protocol: as §1
Test [12] relates to Enterobacter cloacae. Put plainly: Antimicrobial activity against aac(6')-Ib-cr-negative Enterobacter cloacae FJ67T harboring qnrS gene by agar dilution method in presence of clavulanic acid. In short, it runs like this: (§4)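 Transconjugants came from conjugation of qnr and/or aac(6')-Ib-cr-carrying donors with azide-resistant E. coli J53. […] MICs were determined by CLSI agar dilution (M7-A7) and interpreted by M100-S17.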

The subject of test [13] is Enterobacter cloacae. Put plainly: Antimicrobial activity against aac(6')-Ib-cr-negative Enterobacter cloacae SH39 harboring GyrA S83I, ParC S80I mutant, wild-type GyrB and qnrA genes by agar dilution method in presence of clavulanic acid. In short, it runs like this: (§5)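 MICs were determined by CLSI agar dilution (M7-A7) and interpreted by CLSI M100-S17 breakpoints. The curator's line names the β-lactamase inhibitor added.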

Test [14] deals with Klebsiella pneumoniae. Put plainly: Antimicrobial activity against aac(6')-Ib-cr-negative Klebsiella pneumoniae SY22 harboring GyrA S83I, ParC S80I mutant, wild-type GyrB and qnrS genes by agar dilution method in presence of clavulanic acid. In short, it runs like this:
as §5

The subject of test [15] is Citrobacter freundii. Put plainly: Antimicrobial activity against aac(6')-Ib-cr-positive Citrobacter freundii JS33T harboring qnrA gene by agar dilution method in presence of clavulanic acid. A digest of the protocol:
as §4

The test system of test [16] is Klebsiella pneumoniae. Put plainly: Antimicrobial activity against aac(6')-Ib-cr-positive Klebsiella pneumoniae JN41T harboring qnrB gene by agar dilution method. A digest of the protocol: as §3
Test [17] relates to Enterobacter cloacae. Put plainly: Antimicrobial activity against aac(6')-Ib-cr-negative Enterobacter cloacae GZ51 harboring qnrA gene by agar dilution method.
Test [18] deals with Citrobacter freundii. Put plainly: Antimicrobial activity against aac(6')-Ib-cr-positive Citrobacter freundii TJ15T harboring wild-type GyrA, ParC, GyrB genes by agar dilution method. In short, it runs like this: as §1
Test [19] has as its system Escherichia coli. Put plainly: Antimicrobial activity against aac(6')-Ib-cr-positive Escherichia coli FJ3 harboring GyrA S83L, ParC S80R mutant, wild-type GyrB and qnrB genes by agar dilution method in presence of clavulanic acid. In short, it runs like this: as §5
The test system of test [20] is Klebsiella pneumoniae. Put plainly: Antimicrobial activity against aac(6')-Ib-cr-positive Klebsiella pneumoniae SY26T harboring wild-type GyrA, ParC, GyrB and qnrB genes by agar dilution method. A digest of the protocol:
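Transconjugants were made by conjugating a qnr/aac(6')-Ib-cr donor with azide-resistant E. coli J53. MICs were read by CLSI agar dilution (M7-A7) and interpreted per M100-S17.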

The test system of test [21] is Klebsiella pneumoniae. Put plainly: Antimicrobial activity against aac(6')-Ib-cr-positive Klebsiella pneumoniae JN41 harboring GyrA S83I, ParC S80I mutant, wild-type GyrB and qnrB genes by agar dilution method in presence of clavulanic acid. A digest of the protocol: as §5
Test [22] concerns Klebsiella pneumoniae. Put plainly: Antimicrobial activity against aac(6')-Ib-cr-positive Klebsiella pneumoniae SY26 harboring GyrA S83I, ParC S80I mutant, wild-type GyrB and qnrB genes by agar dilution method in presence of clavulanic acid. In short, it runs like this: as §2
The subject of test [23] is Klebsiella pneumoniae. Put plainly: Antimicrobial activity against aac(6')-Ib-cr-positive Klebsiella pneumoniae JN132T harboring qnrB gene by agar dilution method in presence of clavulanic acid. A digest of the protocol:
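Transconjugants came from conjugation of qnr and/or aac(6')-Ib-cr donors into azide-resistant E. coli J53. […] MICs were measured by CLSI agar dilution (M7-A7) and interpreted per M100-S17.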

In test [24] the test system is Citrobacter freundii. Put plainly: Antimicrobial activity against aac(6')-Ib-cr-positive Citrobacter freundii JS33 harboring GyrA T83I mutant, wild-type ParC, GyrB, qnrA and qnrB genes by agar dilution method. A digest of the protocol:
as §1

Test [25] deals with Enterobacter cloacae. Put plainly: Antimicrobial activity against aac(6')-Ib-cr-negative Enterobacter cloacae FJ61 harboring GyrA S83I, GyrA D87A, ParC S80I mutant, wild-type GyrB and qnrS genes by agar dilution method in presence of clavulanic acid. A digest of the protocol: as §2
Test [26] relates to Citrobacter freundii. Put plainly: Antimicrobial activity against aac(6')-Ib-cr-negative Citrobacter freundii JN64T harboring qnrA gene by agar dilution method in presence of clavulanic acid. In short, it runs like this:
as §4

Test [27] relates to Escherichia coli. Put plainly: Antimicrobial activity against aac(6')-Ib-cr-negative Escherichia coli PU12 harboring GyrA S83L mutant, wild-type GyrB, ParC and qnrS genes by agar dilution method. A digest of the protocol:
as §1

Test [28] has as its system Klebsiella pneumoniae. Put plainly: Antimicrobial activity against aac(6')-Ib-cr-positive Klebsiella pneumoniae GZ40 harboring GyrA S83I, ParC S80I mutant, wild-type GyrB and qnrB genes by agar dilution method. A digest of the protocol: as §1
The test system of test [29] is Enterobacter cloacae. Put plainly: Antimicrobial activity against aac(6')-Ib-cr-positive Enterobacter cloacae FJ63T harboring qnrS gene by agar dilution method.

Broadly, the MIC is the lowest concentration that inhibits growth of the organism. In the case of `CCN1CCN(C(=O)N[C@@H](C(=O)N[C@@H]2C(=O)N3[C@@H]2SC(C)(C)[C@@H]3C(=O)O)c2ccccc2)C(=O)C1=O` [PIPERACILLIN], the MIC was 1 µg/mL in the test with Klebsiella pneumoniae [1]; 4 µg/mL in the test with Citrobacter freundii [2]; 1 µg/mL in the test with Escherichia coli [3]; 2 µg/mL in the test on Klebsiella pneumoniae [4]; greater than 256 µg/mL with Citrobacter freundii [5]; 2 µg/mL in the test on Escherichia coli [6]. In addition, the MIC was 8 µg/mL with Klebsiella pneumoniae [7], greater than 256 µg/mL in the test on Klebsiella pneumoniae [8], 8 µg/mL with Citrobacter freundii [9] and 4 µg/mL with Klebsiella pneumoniae [10].
Consider `CO/N=C(\C(=O)N[C@@H]1C(=O)N2C(C(=O)O)=C(COC(C)=O)CS[C@H]12)c1csc(N)n1` [CEFOTAXIME], for which the MIC in the test on Enterobacter cloacae [11] came out at 256 µg/mL; in the test with Enterobacter cloacae [12] it was 0.032 µg/mL; with Enterobacter cloacae [13], 32 µg/mL; in the test on Klebsiella pneumoniae [14], 0.064 µg/mL; in the test on Citrobacter freundii [15] it was 0.032 µg/mL; in the test with Klebsiella pneumoniae [16], 16 µg/mL (≈ 35.1 µM). Further, the MIC was determined as 64 µg/mL (≈ 141 µM) in the test on Enterobacter cloacae [17]; 0.125 µg/mL (≈ 0.274 µM) in the test with Citrobacter freundii [18]; 0.032 µg/mL with Escherichia coli [19]; 4 µg/mL (≈ 8.78 µM) against Klebsiella pneumoniae [20]; 0.032 µg/mL in the test on Klebsiella pneumoniae [21]; 8 µg/mL in the test on Klebsiella pneumoniae [22]. Further, the minimal inhibitory concentration (MIC) is 1 µg/mL in the test on Klebsiella pneumoniae [23]; 8 µg/mL (≈ 17.6 µM) against Citrobacter freundii [24]; 8 µg/mL in the test on Enterobacter cloacae [25]; 0.064 µg/mL in the test on Citrobacter freundii [26]; 16 µg/mL (≈ 35.1 µM) in the test on Escherichia coli [27]; greater than 256 µg/mL against Klebsiella pneumoniae [28]. The same compound came in with a minimal inhibitory concentration (MIC) in the test with Enterobacter cloacae [29] of 32 µg/mL (≈ 70.3 µM).
